Data set [1] has as its target Nitric oxide synthase 1 (Rattus norvegicus, UniProt P29476). Briefly: Inhibition of rat recombinant nNOS expressed in baculovirus-infected Sf9 cells assessed as conversion of oxyhemoglobin to methemoglobin by UV spectrophotometer analysis.
For data set [2], the target named is T1, Nitric oxide synthase 3 (Mus musculus, UniProt P70313).
T1 sequence (P70313 whole entry): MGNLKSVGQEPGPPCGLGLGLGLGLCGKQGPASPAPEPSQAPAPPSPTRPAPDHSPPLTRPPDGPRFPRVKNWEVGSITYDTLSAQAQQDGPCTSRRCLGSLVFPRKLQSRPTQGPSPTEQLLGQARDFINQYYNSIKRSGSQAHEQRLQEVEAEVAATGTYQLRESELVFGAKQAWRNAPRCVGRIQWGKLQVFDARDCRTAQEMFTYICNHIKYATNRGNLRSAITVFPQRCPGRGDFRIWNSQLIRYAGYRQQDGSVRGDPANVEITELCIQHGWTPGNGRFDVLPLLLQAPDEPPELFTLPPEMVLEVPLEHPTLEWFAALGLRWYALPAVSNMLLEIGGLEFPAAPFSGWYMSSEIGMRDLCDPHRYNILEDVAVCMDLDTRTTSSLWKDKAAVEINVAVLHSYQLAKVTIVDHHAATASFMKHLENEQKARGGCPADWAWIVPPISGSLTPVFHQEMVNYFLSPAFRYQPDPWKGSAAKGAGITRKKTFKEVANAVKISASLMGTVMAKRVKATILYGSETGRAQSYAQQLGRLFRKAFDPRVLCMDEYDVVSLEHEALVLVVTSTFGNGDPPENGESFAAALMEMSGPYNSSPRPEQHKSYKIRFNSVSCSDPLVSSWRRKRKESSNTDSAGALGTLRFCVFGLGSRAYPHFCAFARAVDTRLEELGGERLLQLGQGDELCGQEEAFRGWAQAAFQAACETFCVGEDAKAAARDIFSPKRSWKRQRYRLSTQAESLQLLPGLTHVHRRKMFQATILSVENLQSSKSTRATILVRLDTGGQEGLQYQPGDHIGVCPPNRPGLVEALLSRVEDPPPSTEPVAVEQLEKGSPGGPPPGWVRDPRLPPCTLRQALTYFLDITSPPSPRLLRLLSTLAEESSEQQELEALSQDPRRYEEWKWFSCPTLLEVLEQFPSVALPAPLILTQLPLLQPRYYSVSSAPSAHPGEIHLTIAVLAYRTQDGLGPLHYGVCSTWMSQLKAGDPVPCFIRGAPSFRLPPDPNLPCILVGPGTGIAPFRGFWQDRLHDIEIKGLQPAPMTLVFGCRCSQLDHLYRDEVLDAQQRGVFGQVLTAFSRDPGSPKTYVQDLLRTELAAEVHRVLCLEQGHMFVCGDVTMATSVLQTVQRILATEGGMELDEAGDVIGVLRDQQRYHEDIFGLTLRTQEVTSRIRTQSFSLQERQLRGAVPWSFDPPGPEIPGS
The data set is described as follows: Inhibition of C57BL/6 mouse eNOS assessed as conversion of oxyhemoglobin to methemoglobin by UV spectrophotometer analysis. The method, boiled down:
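eNOS from H5V mouse endothelial cells (passage 5, DMEM with 10% FCS, 37 °C, 5% CO2). Cells were sonicated in Tris-HCl pH 7.4 with EDTA, DTT and protease inhibitors, and the 20,000 g supernatant was used. Activity was followed as oxyhemoglobin→methemoglobin conversion in Hepes pH 7.4 with L-arginine, NADPH, FAD, BH4, Ca2+ and calmodulin. Compounds tested at 500, 100 and 50. Results reported as Ki or percent inhibition.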

The subject of data set [3] is CYP450. Briefly: Inhibition of rat spleen microsomal CYP450 assessed as reduction of NADPH dependent cytochrome c at 500 uM. It is filed as ADME. The following applies: spleen microsomes, probe cytochrome c. The method in brief: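 Rat spleen microsomal P450 activity measured as NADPH-dependent cytochrome c reduction. Incubation 15 min at 25 °C with or without compound, range 5–500.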

Data set [4] deals with Radical scavenging activity. The data set is described as follows: Antioxidant activity assessed as DPPH free radical scavenging activity after 10 mins. It is filed as functional. The method, boiled down: (§1)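 Compounds in ethanol with DPPH radical, tested at 50, 100 and 500, held 10 min at room temperature. Absorbance read at 517 nm and reported as percent decrease against control. IC50 was calculated for selected compounds. Trolox served as reference. Standard deviation was ≤10% (n ≥ 3).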
Background: DPPH is a stable violet radical that fades when it is reduced.

Data set [5] concerns Radical scavenging activity. Briefly: Antioxidant activity assessed as DPPH free radical scavenging activity at 500 uM after 10 mins relative to control. It is filed as functional. The method in brief:
as §1

Data set [6] deals with Radical scavenging activity. Briefly: Antioxidant activity assessed as DPPH free radical scavenging activity at 100 uM after 10 mins relative to control. The format is functional. The method in brief: as §1
Data set [7] has as its system Radical scavenging activity. Briefly: Antioxidant activity assessed as DPPH free radical scavenging activity at 50 uM after 10 mins relative to control. It is filed as functional. The method in brief:
as §1

The nature of data set [8]: Antioxidant activity assessed as NADH oxidation-induced superoxide radical scavenging activity after 20 mins. It is filed as functional. The method, boiled down: (§2)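 Superoxide generated without a Fenton-type reaction from NADH, EDTA/MnCl2 and β-mercaptoethanol in triethanolamine-diethanolamine buffer, pH 7.4 (1 mL). Compounds tested at 25, 50 and 100. […] IC50 was calculated. SOD (40 mU/ml) served as reference. SD ≤10% (n ≥ 3).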

Data set [9] in a line: Antioxidant activity assessed as NADH oxidation-induced superoxide radical scavenging activity at 100 uM after 20 mins relative to control. It is filed as functional. The method in brief: as §2
Data set [10] can be described thus: Antioxidant activity assessed as NADH oxidation-induced superoxide radical scavenging activity at 50 uM after 20 mins relative to control. It is filed as functional. The method in brief:
as §2

Data set [11] in a line: Antioxidant activity assessed as NADH oxidation-induced superoxide radical scavenging activity at 25 uM after 20 mins relative to control. The format is functional. The method, boiled down: as §2
Data set [12] concerns Plasma. Briefly: Antioxidant activity in human plasma assessed as inhibition of Fe2+-induced lipid hydroperoxidation after 2 hrs by FOX assay. It is filed as functional, cell-free.
Data set [13] concerns Plasma. Briefly: Antioxidant activity in human plasma assessed as inhibition of Fe2+-induced lipid hydroperoxidation at 100 uM after 2 hrs by FOX assay relative to control. It is filed as functional, cell-free. The method, boiled down: (§3)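 Plasma from a healthy donor: heparinized venous blood taken after an overnight fast, spun at 800 g for 20 min. Plasma was diluted 1:1 with oxygenated PBS and incubated 2 h at 37 °C with or without compound (10, 50, 100). Lipid hydroperoxides were measured by FOX assay (Fe2+→Fe3+ with xylenol orange, 560 nm), calibrated against H2O2. Results given as percent inhibition against untreated plasma.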

For data set [14], the system named is Plasma. The data set is described as follows: Antioxidant activity in human plasma assessed as inhibition of Fe2+-induced lipid hydroperoxidation at 50 uM after 2 hrs by FOX assay relative to control. The format is functional, cell-free. The method in brief:
as §3

Data set [15] concerns Plasma. The data set is described as follows: Antioxidant activity in human plasma assessed as inhibition of Fe2+-induced lipid hydroperoxidation at 25 uM after 2 hrs by FOX assay relative to control. The format is functional, cell-free.

Sequence of Nitric oxide synthase 1 (P29476 whole entry): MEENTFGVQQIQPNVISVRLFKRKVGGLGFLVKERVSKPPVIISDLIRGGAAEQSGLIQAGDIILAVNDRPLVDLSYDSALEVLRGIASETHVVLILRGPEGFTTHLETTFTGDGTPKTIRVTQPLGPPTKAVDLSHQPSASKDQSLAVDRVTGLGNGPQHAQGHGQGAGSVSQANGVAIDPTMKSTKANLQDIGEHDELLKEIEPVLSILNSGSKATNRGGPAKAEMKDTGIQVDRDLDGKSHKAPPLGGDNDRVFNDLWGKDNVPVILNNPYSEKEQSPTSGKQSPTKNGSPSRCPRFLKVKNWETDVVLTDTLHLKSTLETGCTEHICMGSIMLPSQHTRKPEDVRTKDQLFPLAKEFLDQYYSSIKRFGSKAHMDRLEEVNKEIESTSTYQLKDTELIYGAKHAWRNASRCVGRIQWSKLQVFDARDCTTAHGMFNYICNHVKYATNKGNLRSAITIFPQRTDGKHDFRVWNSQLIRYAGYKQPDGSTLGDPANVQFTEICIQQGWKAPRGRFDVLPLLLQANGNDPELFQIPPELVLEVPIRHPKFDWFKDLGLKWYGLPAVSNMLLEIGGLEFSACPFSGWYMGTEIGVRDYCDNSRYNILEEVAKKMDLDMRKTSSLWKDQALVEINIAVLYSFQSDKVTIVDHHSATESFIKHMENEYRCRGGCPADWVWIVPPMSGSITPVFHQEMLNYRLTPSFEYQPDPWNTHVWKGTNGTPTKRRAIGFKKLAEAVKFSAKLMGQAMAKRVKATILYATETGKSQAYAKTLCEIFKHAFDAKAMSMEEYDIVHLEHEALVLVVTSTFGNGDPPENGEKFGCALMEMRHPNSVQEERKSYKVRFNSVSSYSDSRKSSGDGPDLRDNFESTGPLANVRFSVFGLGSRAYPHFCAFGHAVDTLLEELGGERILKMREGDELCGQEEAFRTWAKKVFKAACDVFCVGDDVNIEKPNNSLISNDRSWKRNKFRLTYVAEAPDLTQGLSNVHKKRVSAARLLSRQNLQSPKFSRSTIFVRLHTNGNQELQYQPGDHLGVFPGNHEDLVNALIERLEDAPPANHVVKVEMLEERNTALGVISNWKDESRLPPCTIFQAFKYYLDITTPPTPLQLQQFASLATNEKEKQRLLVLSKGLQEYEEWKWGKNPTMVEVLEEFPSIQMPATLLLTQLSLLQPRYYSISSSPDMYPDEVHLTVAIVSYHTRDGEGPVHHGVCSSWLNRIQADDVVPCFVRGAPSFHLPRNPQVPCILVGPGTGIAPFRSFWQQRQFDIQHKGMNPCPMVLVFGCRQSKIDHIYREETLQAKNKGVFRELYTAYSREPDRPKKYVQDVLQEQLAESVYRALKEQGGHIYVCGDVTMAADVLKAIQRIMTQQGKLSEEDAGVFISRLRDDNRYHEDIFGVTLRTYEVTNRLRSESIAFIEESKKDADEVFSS

By Ki is commonly meant the equilibrium dissociation constant of an inhibitor or competing ligand from its target. One may read the inhibition as the share of the control response that was lost under treatment. A word on the IC50: it is the concentration that gives 50% inhibition. Regarding `Cc1cn(CC(=O)c2ccc([N+](=O)[O-])cc2)cn1`, the Ki in [1] is 85 µM; in [2], > 2 mM. Besides, the inhibition at 500 µM in data set [3] was found to be 13%. In addition, the Activity result in [4] was “Dose-dependent effect”; in data set [5] it was 41%; in [6], 17%; in [7], 12%; in [8], “Dose-dependent effect”; in data set [9], 56%. The Activity is 23% in data set [10] and 20% in data set [11]. The values for the IC50 in [4], in data set [8] and in data set [12] were > 500 µM, 66 µM and 10 µM, respectively. The figures for the inhibition in [13], in [14] and in data set [15] were 69%, 65% and 53%, respectively.
